In PubChem BioAssay AID1515 (The Scripps Research Institute Molecular Screening Center, 2009):
Out of some 220,000 compounds screened, about 440 (0.2%) were called active.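 How the source made its calls: active means inhibition above the campaign mean of all tested compounds plus 3 SD (cut at about 14% in these data); inactive means the rest.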 Only a selection was taken, and actives are over-represented in it overall.

Each compound was assayed against Serine hydrolase RBBP9 (Homo sapiens) (UniProt O75884) (assay: blockers of RBBP9 serine hydrolase labeling – biochemical, fluorescence polarization, FP-Rh probe, HTS, primary screen (AID 1515)). Settings: recombinant RBBP9, FP-Rh probe fluorescence polarization; at 7.94 µM; stronger effect = higher value.
Outline: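 Test system: recombinant human RBBP9; Timing: 30 min then 45 min, 25 °C; Detection: fluorescence polarization; Control set: RBBP9 with DMSO as uninhibited control, no-protein wells as full inhibition; Compound dosing: one concentration, 7.94 µM nominal, 0.794% DMSO; Probe or stimulus: FP-Rh activity-based probe, 375 nM before mixing.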

Sequence of Serine hydrolase RBBP9 (Homo sapiens) (O75884 whole entry, looked up): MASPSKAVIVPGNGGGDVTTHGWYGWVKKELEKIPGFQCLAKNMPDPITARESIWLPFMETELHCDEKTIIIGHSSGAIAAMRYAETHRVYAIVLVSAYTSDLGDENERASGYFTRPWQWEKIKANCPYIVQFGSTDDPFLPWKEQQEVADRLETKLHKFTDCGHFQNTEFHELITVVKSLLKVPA

inhibition, inactive:
Cc1ccc(-c2cc(C(=O)NCC3CCCO3)c3ccccc3n2)o1 (stereo not drawn) -0.54%, CCC(=O)c1ccc(OCC(O)CN2CC(C)OC(C)C2)cc1 (stereo not drawn) -8.04%, Cc1ccc(C(C(=O)NC2CCCC2)N(Cc2ccco2)C(=O)CCC(=O)Nc2ccccn2)cc1 (stereo not drawn) -4.24%, COc1ccc(S(=O)(=O)Nc2ccc(O)c(Sc3nc4ccccc4s3)c2)cc1 -4.18%, COc1ccc([C@H]2[C@H](C(C)=O)N3N=Cc4ccccc4C3C23C(=O)OC(C)(C)OC3=O)cc1 (stereo partly drawn) 0.49%, COc1ccc(C(=O)NN2C(=O)C3C(c4ccccc4)C=CC(c4ccccc4)C3C2=O)cc1 (stereo not drawn) -6.27%, CCCc1nc2oc3c(OCC)ncnc3c2c2c1COC(C)(C)C2 -0.01%, Cc1ccc(CS(=O)(=O)CCC(=O)NC2CC2)cc1 -3.2%, CCOc1ccc(N2C(=O)CN(c3cccc4ccccc34)C2=S)cc1 -4%, CCC(=O)Nc1c(C)n[nH]c1C -4.5%, O=C(CCC1CCCN(Cc2ccc(O)c(Cl)c2)C1)NCc1ccccc1F (stereo not drawn) -3.09%, O=C(CN1CCN(c2ccc(Cl)cc2)CC1)NCc1cccs1 -5.55%, C=CCn1c(COc2ccccc2F)nnc1SCC(=O)N1CC(=O)Nc2ccccc21 -3.31%, Cc1nc(SCC(=O)N2CC(=O)Nc3ccccc32)c2c(C)c(C)sc2n1 -7.82%, COc1ccc(NC(=O)Nc2ccc3nsnc3c2)cc1 -1.59%, CCOC(=O)NN1C(=O)c2ccccc2NC1c1ccccc1O (stereo not drawn) 0.52%, CSc1ccccc1NC(=O)CN(C)CC(=O)Nc1ccc(Cl)cc1[N+](=O)[O-] 6.47%, CC(C)(C)C1CCC(OC(=O)CCC(=O)Nc2ccccc2)CC1 (stereo not drawn) -0.76%, Cc1ccc(-c2nc(C)sc2CC(=O)O)cc1 -5.14%, CC1=C(C(=O)Nc2cc(C)ccn2)C(c2cnn(C)c2)C2=C(CC(c3ccccc3)CC2=O)N1 (stereo not drawn) -4.73%, CCN(C(=O)Cc1nc(N)n[nH]1)C1(C(=O)Nc2ccccc2)CCCCC1 4.99%, O=C(NCCCn1ccnc1)C(=O)NCC1OCCN1S(=O)(=O)c1cc(F)ccc1F (stereo not drawn) -2.12%, O=C(CNc1ccc(F)cc1F)NC(=O)NCc1ccco1 5.92%, CC1(C)CC2CC(C)(CN2c2ncnc3ccc(Br)cc23)C1 (stereo not drawn) -2.76%, CN1CCN(CC(=O)Nc2cccc([N+](=O)[O-])c2)CC1 7.61%, O=C1/C(=C\c2cccnc2)CN(Cc2ccccc2)C/C1=C\c1cccnc1 -6.31%, CC1CCN(C2=NC(=O)/C(=C/c3cn[nH]c3-c3ccccc3)S2)CC1 -1.8%, Cc1ccc2cc(CCNC(=O)c3c(-c4ccccc4Cl)noc3C)c(=O)[nH]c2c1 -1.48%, O=S(=O)(NC1CC1)c1ccc2c3c(cccc13)CC2 -3.01%, Oc1ccc(N=Cc2c(O)ccc3ccccc23)cc1 5.11%, CC(=O)NC1=NN(C(C)=O)C(C)(CCS(=O)(=O)c2ccc(Cl)c(Cl)c2)S1 (stereo not drawn) -8.22%, Cc1cc(/C=C(/C#N)C(=O)Nc2ccc(Cl)cc2)c(C)n1-c1cccnc1 -4.94%, O=c1nc(N/N=C/c2ccco2)cn[nH]1 -3.99%, CS(=O)(=O)c1ccc(Cl)c(NC(=O)Nc2ccccc2)c1 -8.09%, Cc1ccc(-c2cc(C(F)(F)F)n3nc(C(=O)N4CCCC4)cc3n2)cc1 -1.99%, Cc1ccc(C(=O)COC(=O)CCN2C(=O)C3C4CC(C(Br)C4Br)C3C2=O)cc1 (stereo not drawn) -2.32%, CCN1CCc2nc(NC(=O)c3cc(F)c(F)cc3Cl)sc2C1 -0.19%, O=C(O)CCS(=O)(=O)c1ccc(-c2ccccc2)cc1 -1.5%, CCOc1ccccc1N(CC(=O)NC1CCCCC1)C(=O)CCCC(=O)Nc1ccccn1 -3.56%, C#CCOCCOCCOCCNc1nc(N2CCN(C(=O)[C@H](C(C)C)n3cc(CCO)nn3)CC2)nc(N2CCN(C(=O)[C@H](C(C)C)n3cc(CCO)nn3)CC2)n1 -3.79%, CC(C)c1ccc(Nc2nnc(SCC(=O)c3nnc(-c4ccccc4)o3)s2)cc1 -10.9%, CC1(C)CC(=O)C2=C(C1)N=C1SCCC(=O)N1C2c1ccc(C(F)(F)F)cc1 (stereo not drawn) -1.93%, COc1ccc2c(c1)CC[C@@H]1[C@@H]2CC[C@]2(C)C(=O)CC[C@@H]12 -1.04%, Cc1ccc(C)c(S(=O)(=O)N2CCN(CC(=O)Nc3ccc([N+](=O)[O-])cc3)CC2)c1 -5.91%, O=c1[nH]c2cccnc2n1-c1ccc([N+](=O)[O-])cc1 4.37%, COc1ccc2c(c1)C(C)=CC(C)(C)N2C(=O)CNCc1ccc2c(c1)OCO2 0.21%, Cc1onc(-c2ccccc2Cl)c1C(=O)OCC(=O)c1ccccc1 -7.59%, CCCc1nc(SCC(=O)Nc2ccc(S(=O)(=O)N(C)C)cc2)c2ccccc2n1 -8.27%, COc1ccccc1P(=O)(c1ccccc1)c1ccccc1NC(C)=O (stereo not drawn) 4.53%, Cc1ccc(Sc2ccncc2S(N)(=O)=O)cc1 -3.25%, CSc1ccc(S(=O)(=O)NC2CCCCC2)cc1 0.08%, Nc1nnc(SCC(=O)OCc2ccc(Cl)c(Cl)c2)s1 -1.35%, Cc1ccc(S(=O)(=O)/N=C(\CN2CCOCC2)N2CCOCC2)cc1 5.6%, CC(=O)c1ccc(NC(=O)c2ccc3c(Cl)c4c(nc3c2)CCCC4)cc1 -3.32%, O=c1c2ccccc2nc2n1C(CSCc1cccc(C(F)(F)F)c1)CS2 (stereo not drawn) -8.83%, N#Cc1c(NC(=O)C2CC(Cl)=CCC2C(=O)O)sc2c1CCCCC2 (stereo not drawn) -6.51%, COc1ccc(/C=C(\C#N)C(=O)ONC2=NCCCCC2)cc1 -9.38%, Cc1ccnc(Nc2nc3ccccc3s2)n1 -1.41%, CSCCC(NC(=O)c1ccco1)C(=O)OCC(=O)Nc1ncc(Cl)c(C)c1Cl (stereo not drawn) -5.55%, CCC(CC)c1nnc(NC(=O)/C=C/c2ccco2)s1 -5.03%, Cc1ccc(-c2nc(C#N)c(NCCCn3ccnc3)o2)cc1 -5.98%, COc1ccc(N2C(=O)C3CCCN3C2c2cccc(OC)c2)cc1 (stereo not drawn) -6.79%, O=C(NCC1CCCO1)C1CCN(C2CCN(C(=O)C3CCCCC3)CC2)CC1 (stereo not drawn) -1.77%, COC(=O)c1ccccc1NC(=O)Cc1ccccc1OC 6.78%, COc1ccc(N2C(=O)C3CCCN3C2c2cccs2)cc1 (stereo not drawn) -3.07%, COc1ccc(OC)c(NC(=S)N2CCc3ccccc3C2)c1 1.81%, Cc1ccc(S(=O)(=O)N(C)C)cc1NC(=O)c1n[nH]c(=O)c2ccccc12 1.59%, COC(=O)c1cc(NC2c3ccccc3C(=O)N2c2ccc(Cl)cn2)cc(C(=O)OC)c1 (stereo not drawn) 2.1%, Cc1ccccc1C(=O)Nc1ccc(N2CCCCCC2)cc1 -6.04%, N#Cc1cc([N+](=O)[O-])ccc1Oc1cccc(/C=N/NC(=O)c2ccc(Cl)cc2)c1 1.74%, CCCCCc1nnc(NC(=O)c2ccc(=O)n(C)n2)s1 -7.4%, COC(=O)c1ccc(C2C3=C(Nc4nnnn42)c2ccccc2OC3)cc1 (stereo not drawn) -9.06%, Cc1ccnc(N2C(=O)c3ccccc3C2Nc2ccc3c(c2)OCCO3)c1 (stereo not drawn) 5.23%, C=CCN(CC=C)CCOc1ccccc1[N+](=O)[O-] -6.95%, CSc1sc(C(=O)NNC(=O)c2ccc(Cl)cc2)c2c1C=CCC2 -0.01%, O=C(NCC1CCN(Cc2ccccc2Cl)CC1)Nc1cccc(Cl)c1 -3.66%, CCOC(=O)c1sc(=NC(=O)/C=C/c2cccs2)n(C)c1C -10.7%, COc1ccc(CCC(=O)OCC(=O)Nc2ccc(C)c(S(=O)(=O)N(C)C)c2)cc1 -1.71%, CC(=O)Nc1ccc(NC(=S)NC(=O)c2ccc([N+](=O)[O-])c(C)c2)cc1 6.76%, CCOC(=O)N1CCN(C(=S)Nc2ccc(C)cc2C)CC1 -5.94%, CC(C)NC(=O)C(=O)NCCCOC(C)C -0.43%, O=C(CSc1nc2ccccc2s1)Nc1ccc(C(=O)O)cc1 -5.16%, CCOC(=O)CCCNC(=O)COC(=O)/C=C/c1ccc2c(c1)OCO2 6.07%

inhibition, active:
Cc1ccc(NC(=O)CN2CCC(C(N)=O)CC2)cc1[N+](=O)[O-] 28.6%, O=[N+]([O-])c1c(NCCO)cc(Sc2nc3ccccc3s2)c2nonc12 16.6%, CCc1ccccc1NC1c2ccccc2C(=O)N1c1cccnc1 (stereo not drawn) 19.1%, O=C1C=CC(=O)N1c1ccc(N2CCCCC2)cc1 14.7%, COc1ccc(-n2nnnc2SCc2nc(N)nc(N3CCOCC3)n2)cc1 14.8%, COc1cccc(NC(=O)c2ccc3c(SCC(=O)O)c4c(nc3c2)CCCC4)c1 14.3%, COc1ccc2c(c1)C(C)=CC(C)(C)N2C(=O)Nc1ccccc1 14.3%, Oc1ccc(N=Cc2sc3ccccc3c2Cl)cc1 15.9%, O=c1[nH]n(-c2ccc([N+](=O)[O-])cc2)c(=O)c2ccccc12 15.9%, COCCNC(=O)Nc1ccc2nc(-c3ccco3)c(-c3ccco3)nc2c1 17.9%
